Assay results taken from ChEMBL document CHEMBL1156385, “Macharistol, a new cytotoxic cinnamylphenol from the stems of Machaerium aristulatum” (J Nat Prod, 2001).
Converted amounts (≈) assume the structure as drawn. The source made the active and inactive calls. The rule behind the calls is not given here.

Assays:
KB [1] = experiment: Cytotoxicity against human KB cells; format: functional, cell-based
Col2 [2] = experiment: Growth inhibition of human Col2 cells implanted at subcutaneous compartment of athymic NCr nu/nu mouse at 25 mg/kg, ip administered once daily after 3 to 6 days of fiber implantation measured on day 7 by hollow fiber assay; format: functional; details: Col2, sc, read-out: GI
In short: (§1)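 Hollow fibers carrying KB (7.5 × 10⁵ cells/mL), Col-2 (10⁶ cells/mL) or hTERT-RPE1 (2.5 × 10⁶ cells/mL) cells were implanted i.p. and s.c. in female athymic NCr nu/nu mice. Compound was coprecipitated with PVP (MW 360 000) and dissolved in PBS. Doses of 6.25, 12.5 or 25 mg/kg were given i.p. once daily on days 3–6 after implantation. Fiber cell growth inhibition was measured.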

Col2 [3] = experiment: Growth inhibition of human Col2 cells implanted at intraperitoneal compartment of athymic NCr nu/nu mouse at 25 mg/kg, ip administered once daily after 3 to 6 days of fiber implantation measured on day 7 by hollow fiber assay; format: functional; details: read-out: GI; in short: as §1
KB [4] = experiment: Growth inhibition of human KB cells implanted at subcutaneous compartment of athymic NCr nu/nu mouse at 25 mg/kg, ip administered once daily after 3 to 6 days of fiber implantation measured on day 7 by hollow fiber assay; format: functional; details: sc, read-out: GI; in short: as §1
[5] = Growth inhibition of human telomerase […] RPE1 cells implanted at intraperitoneal compartment of athymic NCr nu/nu mouse at 25 mg/kg, ip administered once daily after 3 to 6 days of fiber implantation measured on day 7 by hollow fiber assay; format: functional, TERT-RPE1; details: RPE-1, ip, read-out: GI; in short: as §1
[6] = Growth inhibition of human telomerase […] RPE1 cells implanted at subcutaneous compartment of athymic NCr nu/nu mouse at 25 mg/kg, ip administered once daily after 3 to 6 days of fiber implantation measured on day 7 by hollow fiber assay; format: functional, TERT-RPE1; details: RPE-1, sc, read-out: GI; in short: as §1
LNCaP = experiment: Cytotoxicity against human LNCAP cells; format: functional, cell-based
Mus musculus [7] = experiment: Toxicity in athymic NCr nu/nu mouse implanted with human KB cells at subcutaneous compartment assessed as body weight loss at 25 mg/kg, ip administered once daily after 3 to 6 days of fiber implantation measured on day 7 by hollow fiber assay; format: organism-based; parameters: dose 25 mg/kg; details: in vivo, sc
In short: (§2)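 Female athymic NCr nu/nu mice carried i.p. and s.c. hollow fibers with KB, Col-2 or hTERT-RPE1 cells. They received the PVP-coprecipitated compound in PBS at 6.25, 12.5 or 25 mg/kg i.p. once daily on days 3–6 after implantation. Toxicity was followed as body weight, recorded daily.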

Mus musculus [8] = experiment: Toxicity in athymic NCr nu/nu mouse implanted with human Col2 cells at subcutaneous compartment assessed as body weight loss at 25 mg/kg, ip administered once daily after 3 to 6 days of fiber implantation measured on day 7 by hollow fiber assay; format: organism-based; parameters: dose 25 mg/kg; details: in vivo, sc; in short: as §2
Mus musculus [9] = experiment: Toxicity in athymic NCr nu/nu mouse implanted with human Col2 cells at intraperitoneal compartment assessed as body weight loss at 25 mg/kg, ip administered once daily after 3 to 6 days of fiber implantation measured on day 7 by hollow fiber assay; format: organism-based; parameters: dose 25 mg/kg, route intraperitoneal; details: in vivo; in short: as §2
Mus musculus [10] = experiment: Toxicity in athymic NCr nu/nu mouse implanted with human KB cells at intraperitoneal compartment assessed as body weight loss at 25 mg/kg, ip administered once daily after 3 to 6 days of fiber implantation measured on day 7 by hollow fiber assay; format: organism-based; parameters: dose 25 mg/kg, route intraperitoneal; details: in vivo; in short: as §2
KB [11] = experiment: Growth inhibition of human KB cells implanted at intraperitoneal compartment of athymic NCr nu/nu mouse at 25 mg/kg, ip administered once daily after 3 to 6 days of fiber implantation measured on day 7 by hollow fiber assay; format: functional; details: read-out: GI; in short: as §1
Mus musculus [12] = experiment: Toxicity in athymic NCr nu/nu mouse implanted with human telomerase […] RPE1 cells at intraperitoneal compartment assessed as body weight loss at 25 mg/kg, ip administered once daily after 3 to 6 days of fiber implantation measured on day 7 by hollow fiber assay; format: organism-based; parameters: dose 25 mg/kg, route intraperitoneal; details: in vivo; in short: as §2
Col2 [13] = experiment: Cytotoxicity against human Col2 cells; format: functional, cell-based
Mus musculus [14] = experiment: Toxicity in athymic NCr nu/nu mouse implanted with human telomerase […] RPE1 cells at subcutaneous compartment assessed as body weight loss at 25 mg/kg, ip administered once daily after 3 to 6 days of fiber implantation measured on day 7 by hollow fiber assay; format: organism-based; parameters: dose 25 mg/kg; details: in vivo, sc; in short: as §2

COc1ccc2c(c1)O[C@@H]1c3ccc(O)cc3OC[C@H]21
EC50 (KB [1]): 2.4 µg/mL (≈ 8.88 µM)

COc1ccc(-c2coc3cc(O)ccc3c2=O)cc1
Activity (KB [1]): inactive

Oc1ccc2c(c1)OC[C@@H]1c3cc4c(cc3O[C@H]21)OCO4
Activity (KB [1]): inactive

COc1c(O)cc(C/C=C/c2ccccc2)c(OC)c1O [MACHARISTOL]
inhibition in vivo at 25 mg/kg (Col2 [2]): 35% | inhibition in vivo at 25 mg/kg (Col2 [3]): 35% | inhibition in vivo at 25 mg/kg (KB [4]): 0% | inhibition in vivo at 25 mg/kg [5]: 31% | inhibition in vivo at 25 mg/kg [6]: 45% | EC50 (KB [1]): 1.7 µg/mL (≈ 5.94 µM) | EC50 (LNCaP): 2.4 µg/mL (≈ 8.38 µM) | Activity (Mus musculus [7]): Non-toxic | Activity (Mus musculus [8]): Non-toxic | Activity (Mus musculus [9]): Non-toxic | Activity (Mus musculus [10]): Non-toxic | inhibition in vivo at 25 mg/kg (KB [11]): 23% | Activity (Mus musculus [12]): Non-toxic | EC50 (Col2 [13]): 3 µg/mL (≈ 10.5 µM) | Activity (Mus musculus [14]): Non-toxic
